Laboratory results published in ChEMBL document CHEMBL1649433, “Violacein extracted from Chromobacterium violaceum inhibits Plasmodium growth in vitro and in vivo” (Antimicrob Agents Chemother, 2009).
Calls of active or inactive are those of the source. No cut-off for these calls is given here.

Key:
Plasmodium falciparum [1] = test: Antimalarial activity against Plasmodium falciparum mature blood forms (24 to 48 hrs ring stage) infected in erythrocytes after 24 hrs by [3H]hypoxanthine incorporation assay; format: functional, organism-based; conditions: in the assay text read “trophozoites and schizonts stage” for “ring stage”
Summary of the method: (§1)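 Synchronized (±6 h) P. falciparum 3D7 blood stages were prepared by repeated 5% sorbitol treatment. Rings (0-24 h) or trophozoites/schizonts (24-48 h) were used at 1% parasitemia and 2% final hematocrit, exposed to violacein for 24 h, and growth was read by [3H]-hypoxanthine incorporation. Inhibition % = [1 − (CPM treated − CPM uninfected RBC)/(CPM untreated − CPM uninfected RBC)] × 100. Runs were in triplicate.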

Plasmodium falciparum [2] = test: Antimalarial activity against chloroquine-sensitive Plasmodium falciparum 3D7 infected in erythrocytes after 48 hrs by [3H]hypoxanthine incorporation assay; format: functional, organism-based
Summary of the method: (§2)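 Erythrocytes infected with P. falciparum at 1% parasitemia, 2% final hematocrit; growth read by [3H]-hypoxanthine incorporation after 48 h at 37°C. Inhibition % = [1 – (CPM treated IE – CPM NE)/(CPM untreated IE – CPM NE)] x 100, untreated IE as 100% growth. Triplicates, at least three times with different batches and cells; concentrations from 0.06 µM upward; IC50 from dose-response.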

Plasmodium chabaudi [3] = test: Antimalarial activity against nonlethal Plasmodium chabaudi chabaudi AS infected in C57BL/6 mouse assessed as inhibition of parasitemia at 3.75 mg/kg/day, ip administered 1 hr post-infection and measured on day 7 post-infection; format: functional; conditions: route intraperitoneal
Summary of the method: (§3)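 C57BL/6 mice (7-10 per group, aged 7-10 weeks, 20 ± 3 g) infected i.p. with 106 IE of P. c. chabaudi AS; given daily i.p. doses of 0.75 to 7.5 mg/kg/day for 11 consecutive days (days 0-10), first dose 1 h p.i. Parasitemia counted daily in Giemsa-stained smears (≥1,000 erythrocytes) until day 12; inhibition relative to untreated mice.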

Plasmodium chabaudi [4] = test: Antimalarial activity against nonlethal Plasmodium chabaudi chabaudi AS infected in C57BL/6 mouse assessed as inhibition of parasitemia at 3.75 mg/kg/day, ip administered 1 hr post-infection and measured on day 6 post-infection; format: functional; conditions: route intraperitoneal; summary of the method: as §3
Plasmodium chabaudi [5] = test: Antimalarial activity against nonlethal Plasmodium chabaudi chabaudi AS infected in C57BL/6 mouse assessed as inhibition of parasitemia at 3.75 mg/kg/day, ip administered 1 hr post-infection and measured on day 5 post-infection; format: functional; conditions: route intraperitoneal; summary of the method: as §3
Plasmodium chabaudi [6] = test: Antimalarial activity against nonlethal Plasmodium chabaudi chabaudi AS infected in C57BL/6 mouse assessed as inhibition of parasitemia at 7.5 mg/kg/day, ip administered 5 days post-infection and measured on day 7 post-infection; format: functional; conditions: route intraperitoneal
Summary of the method: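 Mice infected i.p. with 106 P. c. chabaudi AS IE; 7.5 mg/kg/day given i.p. daily from day 5 p.i. (16% parasitemia) to day 10 (6 days). Parasitemia counted daily in Giemsa-stained smears (≥1,000 erythrocytes) versus untreated mice; Mann-Whitney U test.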

Plasmodium chabaudi [7] = test: Antimalarial activity against lethal Plasmodium chabaudi chabaudi AJ infected in C57BL/6 mouse assessed as mouse survival rate at 7.5 mg/kg/day, ip administered 1 hr post-infection and measured on day 14 post-infection; format: functional; conditions: route intraperitoneal
Summary of the method: (§4)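 C57BL/6 mice, groups of 10, aged 7-10 weeks, 20 ± 3 g, infected i.p. with 106 IE of lethal P. c. chabaudi AJ; 7.5 mg/kg/day given i.p. for 11 consecutive days (days 0-10 p.i.), first dose 1 h p.i.; survival followed daily versus untreated mice; Log-Rank test.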

Plasmodium chabaudi [8] = test: Antimalarial activity against nonlethal Plasmodium chabaudi chabaudi AS infected in C57BL/6 mouse assessed as inhibition of parasitemia at 0.075 mg/kg/day, ip administered 1 hr post-infection and measured on day 6 post-infection; format: functional, organism-based
Summary of the method: (§5)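 C57BL/6 mice (7-10 per group, 7-10 weeks old, 20 ± 3 g) were infected i.p. with 10^6 P. chabaudi chabaudi AS infected erythrocytes. Violacein was given i.p. daily for 11 days (days 0-10), starting 1 h post-infection. Parasitemia was counted daily on Giemsa-stained smears (≥1,000 erythrocytes) and inhibition was calculated against untreated infected mice.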

Plasmodium chabaudi [9] = test: Antimalarial activity against nonlethal Plasmodium chabaudi chabaudi AS infected in C57BL/6 mouse assessed as inhibition of parasitemia at 0.75 mg/kg/day, ip administered 1 hr post-infection and measured on day 5 post-infection; format: functional; conditions: route intraperitoneal; summary of the method: as §3
Plasmodium chabaudi [10] = test: Antimalarial activity against nonlethal Plasmodium chabaudi chabaudi AS infected in C57BL/6 mouse assessed as inhibition of parasitemia at 0.75 mg/kg/day, ip administered 1 hr post-infection and measured on day 6 post-infection; format: functional; conditions: route intraperitoneal; summary of the method: as §3
Plasmodium chabaudi [11] = test: Antimalarial activity against nonlethal Plasmodium chabaudi chabaudi AS infected in C57BL/6 mouse assessed as inhibition of parasitemia at 0.075 mg/kg/day, ip administered 1 hr post-infection and measured on day 7 post-infection; format: functional, organism-based; summary of the method: as §5
Plasmodium falciparum [12] = test: Antimalarial activity against chloroquine-resistant Plasmodium falciparum S20 infected in erythrocytes after 48 hrs by [3H]hypoxanthine incorporation assay; format: functional, organism-based; summary of the method: as §2
Plasmodium chabaudi [13] = test: Antimalarial activity against nonlethal Plasmodium chabaudi chabaudi AS infected in C57BL/6 mouse assessed as inhibition of parasitemia at 7.5 mg/kg/day, ip administered 1 hr post-infection and measured on day 6 post-infection; format: functional; conditions: route intraperitoneal; summary of the method: as §3
Plasmodium chabaudi [14] = test: Antimalarial activity against nonlethal Plasmodium chabaudi chabaudi AS infected in C57BL/6 mouse assessed inhibition of parasitemia at 7.5 mg/kg/day, ip for 10 days followed by compound withdrawal and measured on day 16 post-infection; format: functional; conditions: route intraperitoneal
Summary of the method: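 Mice infected i.p. with 106 P. c. chabaudi AS IE; 7.5 mg/kg/day given i.p. for 11 days (0-10 p.i.) from 1 h p.i., then withdrawn. Parasitemia followed in Giemsa-stained smears until day 22 p.i. versus untreated mice; Mann-Whitney U test.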

Plasmodium chabaudi [15] = test: Antimalarial activity against nonlethal Plasmodium chabaudi chabaudi AS infected in C57BL/6 mouse assessed as inhibition of parasitemia at 7.5 mg/kg/day, ip administered 1 hr post-infection and measured on day 8 post-infection; format: functional; conditions: route intraperitoneal; summary of the method: as §3
Plasmodium chabaudi [16] = test: Antimalarial activity against nonlethal Plasmodium chabaudi chabaudi AS infected in C57BL/6 mouse assessed as inhibition of parasitemia at 0.075 mg/kg/day, ip administered 1 hr post-infection and measured on day 5 post-infection; format: functional, organism-based; summary of the method: as §5
Plasmodium chabaudi [17] = test: Antimalarial activity against nonlethal Plasmodium chabaudi chabaudi AS infected in C57BL/6 mouse assessed as inhibition of parasitemia at 0.075 mg/kg/day, ip administered 1 hr post-infection and measured on day 8 post-infection; format: functional; conditions: route intraperitoneal
Plasmodium chabaudi [18] = test: Antimalarial activity against nonlethal Plasmodium chabaudi chabaudi AS infected in C57BL/6 mouse assessed as inhibition of parasitemia at 3.75 mg/kg/day, ip administered 1 hr post-infection and measured on day 8 post-infection; format: functional; conditions: route intraperitoneal; summary of the method: as §3
Plasmodium chabaudi [19] = test: Antimalarial activity against nonlethal Plasmodium chabaudi chabaudi AS infected in C57BL/6 mouse assessed as inhibition of parasitemia at 0.75 mg/kg/day, ip administered 1 hr post-infection and measured on day 7 post-infection; format: functional; conditions: route intraperitoneal; summary of the method: as §3
Plasmodium chabaudi [20] = test: Antimalarial activity against nonlethal Plasmodium chabaudi chabaudi AS infected in C57BL/6 mouse assessed as inhibition of parasitemia at 7.5 mg/kg/day, ip administered 1 hr post-infection and measured on day 5 post-infection; format: functional; conditions: route intraperitoneal; summary of the method: as §3
Plasmodium chabaudi [21] = test: Antimalarial activity against nonlethal Plasmodium chabaudi chabaudi AS infected in C57BL/6 mouse assessed as inhibition of parasitemia at 0.75 mg/kg/day, ip administered 1 hr post-infection and measured on day 8 post-infection; format: functional; conditions: route intraperitoneal; summary of the method: as §3
Plasmodium chabaudi [22] = test: Antimalarial activity against nonlethal Plasmodium chabaudi chabaudi AS infected in C57BL/6 mouse assessed as inhibition of parasitemia at 7.5 mg/kg/day, ip administered 1 hr post-infection and measured on day 7 post-infection; format: functional; conditions: route intraperitoneal; summary of the method: as §3
Plasmodium chabaudi [23] = test: Antimalarial activity against lethal Plasmodium chabaudi chabaudi AJ infected in C57BL/6 mouse assessed as mouse survival rate at 7.5 mg/kg/day, ip administered 1 hr post-infection and measured on day 16 post-infection; format: functional; conditions: route intraperitoneal; summary of the method: as §4
Plasmodium falciparum [24] = test: Antimalarial activity against Plasmodium falciparum young blood forms (0 to 24 hrs ring stage) infected in erythrocytes after 24 hrs by [3H]hypoxanthine incorporation assay; format: functional, organism-based; summary of the method: as §1
Plasmodium chabaudi [25] = test: Antimalarial activity against lethal Plasmodium chabaudi chabaudi AJ infected in C57BL/6 mouse assessed as mouse survival rate at 7.5 mg/kg/day, ip administered 1 hr post-infection and measured on day 9 post-infection; format: functional; conditions: route intraperitoneal; summary of the method: as §4
[26] = Toxicity in erythrocytes assessed as red blood cell density at 14 uM after 48 hrs; format: cell-based; conditions: erythrocyte
Summary of the method: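 Uninfected erythrocytes were cultured 48 h at 37°C with a range of violacein concentrations. Cells were counted in a Neubauer chamber. RBC density was expressed as % of the drug-free control: (RBC/mL with violacein ÷ RBC/mL without) × 100. Results are means of triplicates ± SD, with Mann-Whitney U test for significance.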

Q: What does the source list for O=C1NC(c2c[nH]c3ccc(O)cc23)=C/C1=C1\C(=O)Nc2ccccc21 [VIOLACEIN]?
A: inhibition (Plasmodium falciparum [1]): Active; IC50 (Plasmodium falciparum [2]): 850 nM; inhibition in vivo at 3.75 mg/kg/day (Plasmodium chabaudi [3]): 82.1%; inhibition in vivo at 3.75 mg/kg/day (Plasmodium chabaudi [4]): 64.9%; inhibition in vivo at 3.75 mg/kg/day (Plasmodium chabaudi [5]): 33.2%; inhibition in vivo at 7.5 mg/kg/day (Plasmodium chabaudi [6]): 50.1%; survival at 7.5 mg/kg/day (Plasmodium chabaudi [7]): 14%; inhibition (Plasmodium chabaudi [8]): inactive; inhibition in vivo at 0.75 mg/kg/day (Plasmodium chabaudi [9]): 3.58%; inhibition in vivo at 0.75 mg/kg/day (Plasmodium chabaudi [10]): 20.4%; inhibition (Plasmodium chabaudi [11]): inactive; IC50 (Plasmodium falciparum [12]): 630 nM; inhibition in vivo at 7.5 mg/kg/day (Plasmodium chabaudi [13]): 75.4%; inhibition in vivo at 7.5 mg/kg/day (Plasmodium chabaudi [14]): 59%; inhibition in vivo at 7.5 mg/kg/day (Plasmodium chabaudi [15]): 84.7%; inhibition (Plasmodium chabaudi [16]): inactive; inhibition in vivo at 0.075 mg/kg/day (Plasmodium chabaudi [17]): 12%; inhibition in vivo at 3.75 mg/kg/day (Plasmodium chabaudi [18]): 75.7%; inhibition in vivo at 0.75 mg/kg/day (Plasmodium chabaudi [19]): 39.2%; inhibition in vivo at 7.5 mg/kg/day (Plasmodium chabaudi [20]): 56.5%; inhibition in vivo at 0.75 mg/kg/day (Plasmodium chabaudi [21]): 48.9%; inhibition in vivo at 7.5 mg/kg/day (Plasmodium chabaudi [22]): 86.9%; survival at 7.5 mg/kg/day (Plasmodium chabaudi [23]): 80%; inhibition (Plasmodium falciparum [24]): Active; survival at 7.5 mg/kg/day (Plasmodium chabaudi [25]): 10%; Activity [26]: Toxic
